Calls of active or inactive are those of the source.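 How the source made its calls, unless noted: active means compounds giving at least 50% inhibition in the cell-based MKP-3 phosphatase rescue imaging test; inactive means the rest.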
Legend:
[1] = inhibitors of TNFa-induced NFkB p65 translocation, primary screen, imaging, HUVEC, MLSMR starter and 10KST1 sets (AID 438;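 active means inhibition above 20% together with a positive visual image hit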;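 further: compound added about 3h40 before a 20 min TNFalpha stimulation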;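 on inhibition: signal is the nuclear over cytoplasmic p65 intensity ratio per well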); conditions: HUVEC TNFa-induced p65 nuclear translocation; cell count: measured here: nuclei count (cytotoxicity indicator), at 2.08 µM; inhibition: at 2 µM, stronger effect = higher value, 0% TNFa-plus-vehicle, 100% no-TNFa wells
[2] = inhibitors of E-selectin induction by TNFa, primary screen, imaging, HUVEC, immunofluorescence, MLSMR starter and 10KST1 sets (AID 487;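 active means visually confirmed hit in the image check and inhibition above 20%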;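 on inhibition: signal is fraction of cell area covered by stained E-selectin grains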;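 on nuclei count: 100% = median nuclei count of all wells on the same plate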); conditions: HUVEC TNFalpha-induced E-selectin immunofluorescence imaging, at 2 µM; inhibition: stronger effect = higher value; nuclei count: measured here: cell number, toxicity
[3] = DUSP6 inhibitors restoring Erk phosphorylation by chemical complementation, primary imaging in DUSP6-transfected HeLa (AID 609); conditions: HeLa MKP-3 transfected, phospho-Erk imaging KS statistic, at 10 µM, cells stimulated with TPA for 15 min;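 on inhibition: phospho-Erk level distribution per well compared with pooled transfected vehicle control wells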
[4] = molecular target: Dual specificity protein phosphatase 6 (Homo sapiens) (UniProt Q16828); test: as above; conditions: HeLa MKP-3 transfected, phospho-Erk imaging KS statistic; at 10 µM; stronger effect = higher value; cells stimulated with TPA for 15 min
[5] = molecular target: Voltage-gated potassium channel subunit beta-2 (Rattus norvegicus) (UniProt P62483); test: KvBeta enzyme negative modulators, primary screen, biochemical, NADPH fluorescence (AID 622;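 active means fluorescence slope higher than the sample average by over 3 SD, cut at about -0.22 in these data, passing the limit was not always enough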;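 further: slope of raw intensity against log time taken from 70 to 1610 s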); conditions: recombinant KvBeta, 4-cyanobenzaldehyde reduction, at 10 µM, stronger effect = higher value
[6] = molecular target: Voltage-gated potassium channel subunit beta-2 (Rattus norvegicus) (UniProt P62483); test: KvBeta positive modulators, primary screen, biochemical, NADPH fluorescence (AID 623;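 active means NADPH fluorescence slope more negative than the mean of all samples by about 3 SD, 99.7% confidence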;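 further: fluorescence intensity change per second fitted from 20 to 320 s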); conditions: Recombinant KvBeta, NADPH fluorescence decrease slope, 10 min; at 10 µM; stronger effect = lower value
[7] = molecular target: Alpha-2C adrenergic receptor (Homo sapiens) (UniProt P18825); test: modulators of alpha2C/GIRK thallium flux, primary screen, cell-based, HEK293 alpha2C/GIRK1/2 (AID 624;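 active means fluorescence slope after compound addition differing from the mean of all screened samples at 99.7% confidence, in either direction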;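 further: slope of fluorescence ratio to pre-addition baseline per second over 15 to 24 s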); conditions: thallium flux BTC fluorescence, at 10 µM, actives lie on both sides
[8] = inhibitors of larval lipid processing in zebrafish, primary screen, whole organism, PED6 fluorescence, gall bladder and intestine (AID 686;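 active means a full or partial loss of lipid-probe fluorescence in the fish gall bladder, intestine or both, judged by eye; inactive means no fluorescence loss, or compound toxic to the fish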;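 further: larvae 5 to 7 days old with five fish per well; signal comes from phospholipase A2 cleavage of quenched PED6 carried via bile; overnight exposure to compound and PED6 before scoring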); conditions: Zebrafish larvae PED6 lipid processing, fluorescence scoring; screened at 20 µM (by protocol)
Summary of the method: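 system = live zebrafish larvae aged 5-7 days, whole organism | probe or stimulus = ingested quenched lipid PED6 at 100 nM | doses = 20 µM single dose | timing = overnight exposure | detection = fluorescence microscopy with visual scoring of gall bladder and intestine | read-out = visual per-well fluorescence inhibition score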

[9] = inhibitors of Chlamydomonas gravitaxis, primary screen, whole organism, Chlamydomonas reinhardtii, WT vs cilia-less mutant, absorbance, 96-well (AID 463189;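 active means inhibition at or above 50% relative to wild type and mutant plate controls; inactive means inhibition below 50%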;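 further: 0% = wild type cc124 cells in DMSO and 100% = ciliumless bld1 mutant cells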); conditions: OD600 absorbance, 2 days, at 10 µM, stronger effect = higher value
[10] = measured here: cell density z-score
[11] = measured here: nuclear c-Myc green intensity z-score
[12] = measured here: nuclear pErk red intensity z-score, stronger effect = higher value

Sequence of Voltage-gated potassium channel subunit beta-2 (Rattus norvegicus) (P62483 whole entry, looked up): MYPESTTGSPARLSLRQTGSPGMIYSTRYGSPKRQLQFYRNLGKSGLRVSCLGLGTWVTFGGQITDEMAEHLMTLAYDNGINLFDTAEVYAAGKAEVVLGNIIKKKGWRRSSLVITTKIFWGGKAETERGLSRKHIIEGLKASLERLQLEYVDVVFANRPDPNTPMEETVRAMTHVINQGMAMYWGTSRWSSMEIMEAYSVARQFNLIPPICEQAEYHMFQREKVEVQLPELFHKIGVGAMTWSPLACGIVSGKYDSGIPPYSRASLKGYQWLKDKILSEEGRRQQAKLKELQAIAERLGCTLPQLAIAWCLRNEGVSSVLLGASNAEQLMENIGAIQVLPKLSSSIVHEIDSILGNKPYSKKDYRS
Sequence of Dual specificity protein phosphatase 6 (Homo sapiens) (Q16828 whole entry, looked up): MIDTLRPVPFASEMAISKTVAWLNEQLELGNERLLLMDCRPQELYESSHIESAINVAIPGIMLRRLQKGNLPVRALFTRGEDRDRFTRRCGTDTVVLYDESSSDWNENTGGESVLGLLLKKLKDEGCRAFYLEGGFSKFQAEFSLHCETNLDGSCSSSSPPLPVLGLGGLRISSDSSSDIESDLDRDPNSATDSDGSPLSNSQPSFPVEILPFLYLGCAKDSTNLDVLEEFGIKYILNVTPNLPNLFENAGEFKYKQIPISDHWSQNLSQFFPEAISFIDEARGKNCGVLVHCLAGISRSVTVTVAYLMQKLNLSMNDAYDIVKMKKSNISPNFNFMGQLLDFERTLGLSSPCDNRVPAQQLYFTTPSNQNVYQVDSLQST
Sequence of Alpha-2C adrenergic receptor (Homo sapiens) (P18825 whole entry, looked up): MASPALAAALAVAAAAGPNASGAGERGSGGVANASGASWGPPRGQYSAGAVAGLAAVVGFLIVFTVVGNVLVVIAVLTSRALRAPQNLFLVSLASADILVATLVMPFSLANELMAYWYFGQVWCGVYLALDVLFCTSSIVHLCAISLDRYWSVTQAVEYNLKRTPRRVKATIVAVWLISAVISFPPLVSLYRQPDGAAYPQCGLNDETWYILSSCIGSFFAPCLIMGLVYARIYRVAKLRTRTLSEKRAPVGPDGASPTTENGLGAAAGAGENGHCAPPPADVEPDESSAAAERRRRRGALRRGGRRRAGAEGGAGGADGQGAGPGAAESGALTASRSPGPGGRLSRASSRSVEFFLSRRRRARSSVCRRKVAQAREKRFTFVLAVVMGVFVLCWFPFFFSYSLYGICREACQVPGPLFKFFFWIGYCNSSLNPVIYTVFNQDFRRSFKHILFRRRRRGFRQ

SMILES | cell count [1] | inhibition [1] | inhibition [2] | nuclei count [2] [%] | z-score [3, 10] | z-score [3, 11] | z-score [3, 12] | inhibition [4] | fluorescence slope [5] | NADPH fluorescence slope [6] | slope [7] | outcome [8] | inhibition [9]
Cc1cc(OCCN2CCCCC2)nc2ccccc12 | 482 | 6.3% (inactive) | -39.5% (inactive) | 95 | 1.18 | -0.61 | -0.992 | 26.3% (inactive) | -0.332 (inactive) | 1.4e-05 (inactive) | 0.0054 (inactive) | inactive | 39.2% (inactive)
CCCCOc1ccc(C)cc1CN(CCO)CCO | 552 | -8% (inactive) | -87% (inactive) | 111 | -1.69 | -0.122 | -1.5 | 1.9e-07% (inactive) | -0.506 (inactive) | -1.2e-05 (inactive) | 0.0065 (inactive) | inactive | -2.14% (inactive)
CCOc1ccc(C2C(C(=O)c3ccc(C)o3)=C(O)C(=O)N2CCCN(CC)CC)cc1 (stereo not given) | 518 | -20.5% (inactive) | -72.6% (inactive) | 151 | 1.15 | -0.0565 | 0.452 | -2.47% (inactive) | -0.509 (inactive) | -3.9e-05 (inactive) | 0.00538 (inactive) | inactive | 0.749% (inactive)
CN1c2ccccc2N(C)C1c1c(O)ccc2ccccc12 | 340 | -22% (inactive) | -387% (inactive) | 180 | 0.38 | -1.52 | 0.412 | -2.07% (inactive) | -0.407 (inactive) | -4.1e-05 (inactive) | 0.00586 (inactive) | inactive | 1.66% (inactive)
Cc1nccn1-c1cc(C(C)C)c(C#N)c2nc3ccccc3n12 | 468 | -22.6% (inactive) | -68.2% (inactive) | 140 | 1.43 | -0.347 | -0.664 | 8.31% (inactive) | -0.524 (inactive) | -2.8e-05 (inactive) | 0.0063 (inactive) | inactive | 23% (inactive)
Oc1ccccc1-c1nc(NCCN2CCOCC2)c2ccccc2n1 | 268 | -6.5% (inactive) | 14.7% (inactive) | 96.7 | 0.138 | 3.56 | -0.549 | 1.6e-07% (inactive) | -0.423 (inactive) | -3.4e-05 (inactive) | 0.00504 (inactive) | – | 62.5% (active)
CC1(C)Cc2c(C#N)c(OCC(=O)c3ccc(Cl)cc3)nc(-c3ccoc3)c2CO1 | 654 | -2.9% (inactive) | 20% (inactive) | 170 | -0.432 | -0.355 | 0.479 | 13.2% (inactive) | -0.487 (inactive) | -4.2e-05 (inactive) | 0.00736 (inactive) | inactive | 40.4% (inactive)
COc1cc(C2C(C#N)=C(N)Oc3cc(C)n(CCc4ccccc4)c(=O)c32)cc2c1OCO2 (stereo not given) | 331 | -2.4% (inactive) | -42.5% (inactive) | 165 | -0.617 | 1.54 | 1.26 | 11.4% (inactive) | -0.433 (inactive) | -0.000158 (inactive) | 0.00471 (inactive) | inactive | 11.9% (inactive)
COc1ccc(CCn2c(C)ccc2C)cc1OC | 476 | -5.7% (inactive) | -58.3% (inactive) | 112 | -0.324 | 0.735 | -0.301 | 3.66% (inactive) | -0.488 (inactive) | -8e-05 (inactive) | 0.00401 (inactive) | inactive | -7.78% (inactive)
COc1ccc(-c2c3c([nH]c(=S)c2C#N)CCC3)cc1 | 527 | -5.1% (inactive) | -113% (inactive) | 192 | -0.0351 | 1.87 | 0.16 | 2.46% (inactive) | -0.314 (inactive) | -4.4e-06 (inactive) | 0.00379 (inactive) | inactive | -1.44% (inactive)
CCOc1cccc(-c2nnc3sc(-c4ccc(C)cc4)nn23)c1 | 588 | -12% (inactive) | -113% (inactive) | 166 | 0.29 | -1.67 | 0.863 | -9.66% (inactive) | -0.458 (inactive) | -0.000137 (inactive) | 0.00552 (inactive) | inactive | -1.49% (inactive)
COC(=O)CC1=NC(=O)CS1 | 690 | -4.3% (inactive) | -84.4% (inactive) | 164 | -1.27 | 0.428 | 1.11 | -7.28% (inactive) | -0.41 (inactive) | -8.9e-06 (inactive) | 0.00544 (inactive) | inactive | -1.11% (inactive)
c1csc(-c2nn3c(C4CCCCC4)nnc3s2)c1 | 623 | -8.5% (inactive) | -52.2% (inactive) | 155 | -1.83 | -0.584 | 2.62 | -15% (inactive) | -0.426 (inactive) | -0.00015 (inactive) | 0.00407 (inactive) | inactive | 13.7% (inactive)
Cc1cc(C)n2c3c(c(C#N)c2n1)CC(C)(C)OC3 | 670 | -7.2% (inactive) | 55.6% (inactive) | 131 | 0.0106 | -1.04 | -0.0691 | 11.3% (inactive) | -0.327 (inactive) | 2.8e-06 (inactive) | 0.00519 (inactive) | inactive | 14.5% (inactive)
CCOC(=O)c1oc2cc(O)cc(C)c2c(=O)c1-c1cscn1 | 583 | -5.6% (inactive) | -117% (inactive) | 133 | 0.544 | -0.073 | -1.73 | 19.8% (inactive) | -0.569 (inactive) | -4.5e-05 (inactive) | 0.0036 (inactive) | inactive | -5.6% (inactive)
Cn1ncc2nnn(-c3ccccc3)c(=O)c21 | 492 | -0.2% (inactive) | -10.3% (inactive) | 107 | -0.32 | 1.71 | -1.2 | -1.12% (inactive) | -0.497 (inactive) | -0.000269 (inactive) | 0.00475 (inactive) | inactive | -10.6% (inactive)
COc1ccc(-c2cc3nc4n(c(=O)c3s2)CCOC4)cc1 | 561 | -7.1% (inactive) | 30.7% (inactive) | 157 | -0.862 | -0.643 | -0.319 | -5.26% (inactive) | -0.185 (inactive) | -1.6e-05 (inactive) | 0.0053 (inactive) | inactive | 7.02% (inactive)
CCN(CC)CCN1C(=O)C(=O)/C(=C(/O)c2ccc(C)cc2)C1c1cccnc1 (stereo not given) | 390 | -0.5% (inactive) | -20.8% (inactive) | 113 | 0.619 | -0.778 | 0.527 | -5.89% (inactive) | -0.426 (inactive) | -5.7e-05 (inactive) | 0.00669 (inactive) | inactive | 8.05% (inactive)
CCCCOC(=O)CSC1=C(C#N)C(c2ccccc2OC)C(C#N)C(=O)N1 (stereo not given) | 504 | -3% (inactive) | -46% (inactive) | 116 | -0.706 | 0.338 | 1.09 | 9.39% (inactive) | -0.481 (inactive) | -0.000165 (inactive) | 0.00464 (inactive) | inactive | -21.1% (inactive)
Cc1cc(C)nc(CC(N)=O)n1 | 623 | -3.1% (inactive) | 3.3% (inactive) | 142 | 0.214 | 0.0631 | 0.457 | 6.04% (inactive) | -0.508 (inactive) | -4e-05 (inactive) | 0.0046 (inactive) | inactive | 14.5% (inactive)
Cc1ccc(C#N)c(SCc2cc3c(cc2Cl)OCO3)n1 | 538 | -31.1% (inactive) | -76.1% (inactive) | 159 | -0.24 | -0.891 | -0.243 | -2.47% (inactive) | -0.515 (inactive) | -6.3e-05 (inactive) | 0.00686 (inactive) | inactive | 28.8% (inactive)
CNC(=O)c1cc2c(ccc3ccccc32)oc1=N | 498 | -4% (inactive) | -64.4% (inactive) | 134 | 0.106 | 1.1 | -0.558 | -0.159% (inactive) | -0.075 (active) | -2.6e-05 (inactive) | 0.00187 (inactive) | inactive | 0.922% (inactive)
OCCN(CCO)c1ncnc2c1sc1nc(N3CCOCC3)c3c(c12)CCCC3 | 597 | -26.4% (inactive) | -62.2% (inactive) | 167 | 0.421 | -0.458 | -0.129 | 7.73% (inactive) | -0.275 (inactive) | 1.3e-05 (inactive) | 0.00534 (inactive) | inactive | -3.05% (inactive)
CSc1nc2sc3c(c2c(=O)[nH]1)CCC(C)C3 (stereo not given) | 503 | -19.4% (inactive) | -109% (inactive) | 191 | -1.18 | 2.07 | -0.579 | 20.2% (inactive) | -0.364 (inactive) | 1.3e-05 (inactive) | 0.00953 (active) | inactive | 3.37% (inactive)
COc1ccc(CCNC2CC(C)N(C)CC2C)cc1OC (stereo not given) | 549 | -11.3% (inactive) | -75.9% (inactive) | 170 | 0.099 | -0.11 | 2.07 | -0.608% (inactive) | -0.515 (inactive) | -3e-05 (inactive) | 0.00466 (inactive) | inactive | 12.3% (inactive)
CC1(C)CC(N(Cc2ccco2)C(=O)Cc2ccccc2)CCO1 (stereo not given) | 535 | 12.5% (inactive) | -104% (inactive) | 145 | -0.358 | 2.8 | -0.796 | 3.5% (inactive) | -0.485 (inactive) | -3.2e-05 (inactive) | 0.00539 (inactive) | inactive | 6.62% (inactive)
Cc1nnc(SCc2nc3ccccc3[nH]2)s1 | 417 | -9.9% (inactive) | -178% (inactive) | 172 | 1.08 | -0.712 | -0.186 | -5.89% (inactive) | -0.368 (inactive) | -5.3e-05 (inactive) | 0.00478 (inactive) | inactive | 9.63% (inactive)
